The source made the active and inactive calls. No cut-off for these calls is given here.
Assays:
[1] = target: T1, Glucosyltransferase-I (Streptococcus mutans serotype c (strain ATCC 700610 / UA159)) (UniProt P08987); assay: Inhibition of Wild-type Streptococcus mutans UA159 glucosyltransferase B at 50 uM by zymography
T1 sequence (whole entry): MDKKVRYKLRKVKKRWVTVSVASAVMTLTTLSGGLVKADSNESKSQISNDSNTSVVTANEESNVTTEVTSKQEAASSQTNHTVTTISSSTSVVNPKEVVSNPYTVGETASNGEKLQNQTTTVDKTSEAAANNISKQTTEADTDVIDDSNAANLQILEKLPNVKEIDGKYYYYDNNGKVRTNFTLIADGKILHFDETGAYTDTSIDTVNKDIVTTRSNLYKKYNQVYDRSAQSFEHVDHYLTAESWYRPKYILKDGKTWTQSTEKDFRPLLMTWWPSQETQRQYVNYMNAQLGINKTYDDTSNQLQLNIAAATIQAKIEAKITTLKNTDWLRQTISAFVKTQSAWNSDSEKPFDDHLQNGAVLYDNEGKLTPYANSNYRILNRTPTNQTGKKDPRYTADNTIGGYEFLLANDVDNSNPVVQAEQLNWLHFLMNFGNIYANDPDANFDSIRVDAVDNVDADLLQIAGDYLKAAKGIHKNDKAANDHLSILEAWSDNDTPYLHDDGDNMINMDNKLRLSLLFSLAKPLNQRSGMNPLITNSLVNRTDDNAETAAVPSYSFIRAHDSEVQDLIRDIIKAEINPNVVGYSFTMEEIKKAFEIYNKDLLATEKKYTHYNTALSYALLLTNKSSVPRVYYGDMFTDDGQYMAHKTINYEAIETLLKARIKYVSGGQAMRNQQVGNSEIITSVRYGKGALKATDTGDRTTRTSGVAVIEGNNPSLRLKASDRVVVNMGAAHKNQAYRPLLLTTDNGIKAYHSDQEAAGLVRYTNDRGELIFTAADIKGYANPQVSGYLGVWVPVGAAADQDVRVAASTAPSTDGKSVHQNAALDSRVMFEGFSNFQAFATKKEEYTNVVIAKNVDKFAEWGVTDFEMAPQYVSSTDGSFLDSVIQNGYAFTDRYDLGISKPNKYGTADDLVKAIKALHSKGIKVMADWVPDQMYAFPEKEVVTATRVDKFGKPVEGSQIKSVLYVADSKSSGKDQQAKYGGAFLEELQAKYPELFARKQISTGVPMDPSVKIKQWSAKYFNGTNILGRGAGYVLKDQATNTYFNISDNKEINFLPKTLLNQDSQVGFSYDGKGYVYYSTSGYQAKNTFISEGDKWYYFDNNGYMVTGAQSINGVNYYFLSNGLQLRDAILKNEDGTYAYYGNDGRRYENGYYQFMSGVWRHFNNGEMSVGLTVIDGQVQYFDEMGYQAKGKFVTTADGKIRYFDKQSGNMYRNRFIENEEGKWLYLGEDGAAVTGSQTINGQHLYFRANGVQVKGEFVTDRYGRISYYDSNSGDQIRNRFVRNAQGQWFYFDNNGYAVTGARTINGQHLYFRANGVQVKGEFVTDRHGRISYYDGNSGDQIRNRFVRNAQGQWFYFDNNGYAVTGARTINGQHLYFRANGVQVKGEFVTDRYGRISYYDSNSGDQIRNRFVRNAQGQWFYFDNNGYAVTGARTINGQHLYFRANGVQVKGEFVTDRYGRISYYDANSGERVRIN
Summary of the method: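 Compound (50 µM) added to overnight S. mutans UA159 wild-type cultures; Gtfs concentrated from supernatants, run on duplicate SDS-PAGE; second gel used for zymogram, glucan band intensity taken as Gtf activity.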

Streptococcus mutans [2] = assay: Inhibition of biofilm formation of Streptococcus mutans UA159 after 16 hrs by crystal violet staining based serial dilution method; type: functional, organism-based; conditions: Streptococcus mutans, UA159, 16 h
Summary of the method: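 S. mutans UA159 co-incubated with compound at various concentrations; biofilm quantified by crystal violet protocol, read at OD562.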

Streptococcus mutans [3] = assay: Selectivity index, ratio of growth inhibition IC50 for Streptococcus mutans UA159 to biofilm inhibition IC50 for Streptococcus mutans UA159

| Structure (SMILES) | inhibition [1] | IC50 (Streptococcus mutans [2]) [µM] | Ratio IC50 (Streptococcus mutans [3]) |
| --- | --- | --- | --- |
| O=C(/C=C\c1ccc(O)cc1O)c1cccc(O)c1 | Active | 44 | 10.6 |
| O=C(/C=C\c1ccc(O)cc1O)c1ccc(O)cc1 | Active | 77 | 10.1 |
| O=C(/C=C/c1ccc(O)cc1O)c1cccc(O)c1 (stereo in doubt; 9a) | Active | – | – |

Further lines, with some results ahead:

| inhibition [1] | IC50 (Streptococcus mutans [2]) [µM] | Structure (SMILES) | Ratio IC50 (Streptococcus mutans [3]) |
| --- | --- | --- | --- |
| Active | – | O=C(/C=C/c1cc(O)c(O)cc1O)c1ccccc1O (stereo in doubt; 18c) | – |
| Active | 162 | O=C(/C=C/c1ccc(O)cc1O)c1ccc(O)cc1 | 6.6 |
